Assay [1] deals with Mus musculus. As to the kind of experiment: Antiamnesic activity in ip dosed mouse assessed as reversal of scopolamine-induced amnesia after 20 mins by passive-avoidance test. Format: functional. The note with it: for minimal effective dose: Mus musculus, ip, 20 min, read-out: MED.
The subject of assay [2] is Mus musculus. Nature of the assay: Antiamnesic activity in mouse assessed as reversal of scopolamine-induced amnesia at 10 mg/kg, ip after 20 mins by passive-avoidance test. Format: functional, organism-based. Also noted: dose 10 mg/kg. The procedure, abridged:
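Mice; compounds dissolved in saline, given ip 20 min before the training session of the passive-avoidance test. Scopolamine injected immediately after punishment. Doses tested up to 10 mg/kg; activity read as reversal of scopolamine-induced amnesia at retention. Each value is the mean of 8-18 mice, compared against scopolamine-treated mice.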

Assay [3] deals with Rattus norvegicus. Nature of the assay: Antihyperalgesic activity in rat assessed as reversal of oxaliplatin-induced mechanical hyperalgesia at 10 mg.kg, ip by paw pressure test. It is filed as functional, organism-based. The procedure, abridged:
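Rats received oxaliplatin 2.4 mg/kg ip on 5 consecutive days each week, for 15 injections totalling 36 mg/kg. Mechanical hyperalgesia was then measured by the paw-pressure test after a single ip dose of 10 mg/kg. Pregabalin 30 mg/kg po served as reference.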

Assay [4] deals with Rattus norvegicus. As to the kind of experiment: Antihyperalgesic activity in rat assessed as reversal of oxaliplatin-induced mechanical hyperalgesia at 50 to 100 mg.kg, iv by paw pressure test. Format: functional.
Assay [5] is filed under the species Mus musculus. Nature of the assay: Antihyperalgesic activity against streptozotocin-induced thermal hyperalgesia in mouse diabetic neuropathy model assessed as licking latency time after 45 mins by hot plate test (reference value: 9.3 +/- 1.2 sec). A general note: Hot-plate and tail-flick tests time the reaction to a heat stimulus.
The species named for assay [6] is Mus musculus. Nature of the assay: Antihyperalgesic activity against thermal hyperalgesia in saline treated mouse diabetic neuropathy model assessed as licking latency time after 60 mins by hot plate test (reference value: 18.4 +/- 1.6 sec).
For assay [7], the species on record is Mus musculus. Nature of the assay: Antihyperalgesic activity against streptozotocin-induced thermal hyperalgesia in mouse diabetic neuropathy model assessed as licking latency time after 15 mins by hot plate test (reference value: 9.4 +/- 1.3 sec).
The species named for assay [8] is Mus musculus. As to the kind of experiment: Antihyperalgesic activity against thermal hyperalgesia in saline treated mouse diabetic neuropathy model assessed as licking latency time after 15 mins by hot plate test (reference value: 18.1 +/- 1.1 sec).
The species named for assay [9] is Mus musculus. As to the kind of experiment: Antihyperalgesic activity against streptozotocin-induced thermal hyperalgesia in mouse diabetic neuropathy model assessed as licking latency time after 60 mins by hot plate test (reference value: 10.4 +/- 1.2 sec).
Assay [10] is filed under the species Mus musculus. Nature of the assay: Antihyperalgesic activity against thermal hyperalgesia in saline treated mouse diabetic neuropathy model assessed as licking latency time after 30 mins by hot plate test (reference value: 18 +/- 1.5 sec).
Assay [11] is filed under the species Mus musculus. As to the kind of experiment: Antihyperalgesic activity against streptozotocin-induced thermal hyperalgesia in mouse diabetic neuropathy model assessed as licking latency time after 30 mins by hot plate test (reference value: 10.1 +/- 0.8 sec).
The species named for assay [12] is Mus musculus. As to the kind of experiment: Antihyperalgesic activity against thermal hyperalgesia in saline treated mouse diabetic neuropathy model assessed as licking latency time after 45 mins by hot plate test (reference value: 17.8 +/- 1.5 sec).

The structures appear in SMILES notation. The source made the active and inactive calls. No cut-off for these calls is given here.

With `CC(=O)NC1CCN(S(=O)(=O)C(C)C)CC1`, in the assay on Mus musculus [1], the minimal effective dose came out at 1 mg/kg.
For `CC(=O)NC1CCN(C(=O)c2ccccc2)CC1`, in the assay on Mus musculus [1], the minimal effective dose worked out at 10 mg/kg.
`CC(C)S(=O)(=O)N1CC[C@@H]2NC(=O)C[C@@H]2C1`: the result in the assay on Mus musculus [2] was inactive.
As for `O=C1CC2CN(S(=O)(=O)c3ccc(F)cc3)CCC2N1` (racemic; form 1), the result with Rattus norvegicus [3] was Active.
As to `O=C1CC2CN(S(=O)(=O)c3ccc(F)cc3)CCC2N1` (racemic; form 2), the outcome in the assay on Rattus norvegicus [3] was Active.
As for `O=C1C[C@@H]2CN(S(=O)(=O)c3ccc(F)cc3)CC[C@@H]2N1` (relative stereo), the MED in the assay on Mus musculus [1] was determined as 0.1 mg/kg.
`O=C1C[C@@H]2CN(C(=O)c3ccccc3)CC[C@@H]2N1` (relative stereo): the minimal effective dose in the assay on Mus musculus [1] amounted to 3 mg/kg.
Take `O=C1C[C@H]2CN(S(=O)(=O)c3ccc(F)cc3)CC[C@@H]2N1` (relative stereo): the MED in the assay on Mus musculus [1] stood at 1 mg/kg.
As to `O=C1C[C@H]2CN(C(=O)c3ccccc3)CC[C@@H]2N1` (relative stereo), the minimal effective dose in the assay with Mus musculus [1] is 3 mg/kg.
Take `CC(C)S(=O)(=O)N1CC[C@@H]2NC(=O)C[C@H]2C1` (relative stereo): the minimal effective dose in the assay on Mus musculus [1] amounted to 10 mg/kg.
With `O=C1C[C@@H]2CN(S(=O)(=O)c3ccc(F)cc3)CC[C@@H]2N1` (stereo in doubt; (+)-4), the Activity with Rattus norvegicus [4] is given as 75%.
For the molecule `O=C1C[C@@H]2CN(S(=O)(=O)c3ccc(F)cc3)CC[C@@H]2N1` (stereo in doubt; (-)-4), the minimal effective dose in the assay on Mus musculus [1] is 0.1 mg/kg.
As for `O=C1C[C@H]2CN(S(=O)(=O)c3ccc(F)cc3)CC[C@@H]2N1` (stereo in doubt; (-)-7), the minimal effective dose in the assay on Mus musculus [1] is 1 mg/kg.
`O=C1O[C@H]([C@@H](O)CO)C(O)=C1O` [ASCORBIC ACID]: the Activity in the assay with Rattus norvegicus [4] is 50%.
For the molecule `O=C(O)CCCCC1CCSS1` (stereo not drawn) [LIPOIC ACID, ALPHA], the Activity with Rattus norvegicus [4] worked out at 50%.
On to `NC(=O)CN1CCCC1=O` [PIRACETAM], for which the minimal effective dose with Mus musculus [1] is 30 mg/kg.
For the molecule `CC(=O)NC1CCN(S(=O)(=O)c2ccc(F)cc2)CC1` [SAPUNIFIRAM], the Time in the assay listed under Mus musculus [5] worked out at 10.4 s; in the assay filed under Mus musculus [6], 15.6 s; in the assay filed under Mus musculus [7] it was 15.6 s; in the assay filed under Mus musculus [8], 16.5 s; in the assay filed under Mus musculus [9] it was 11.2 s; in the assay listed under Mus musculus [10], 15.7 s. For the same molecule, the results for the Time in the assay filed under Mus musculus [11] and in the assay filed under Mus musculus [12] were 12.4 s and 16.3 s, respectively. Further, the outcome in the assay with Rattus norvegicus [3] was inactive. For the same molecule, the minimal effective dose with Mus musculus [1] was found to be 0.01 mg/kg.

Source of the values: ChEMBL document CHEMBL1764958, “Synthesis and biological evaluation of 3,7-diazabicyclo[4.3.0]nonan-8-ones as potential nootropic and analgesic drugs” (2011).
